Key:
Canis familiaris [1] = assay: Diuretic activity in mongrel dog assessed as sodium level in excreted urine at 1 mg/kg, iv measured […] after dosage (reference value: 3 to 95 uequiv/min); type: functional, Canis lupus familiaris
Outline: (§1)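 Compounds were given iv to dogs as Na salts in H2O. The baseline is the mean of two 15-min periods before dosing. The response is the mean of two consecutive 15-min periods of maximal Na+ excretion, usually 15–45 min post-dose. Na+, K+ and Cl- are in μequiv/min and urine volume in ml/min, reported as control/drug.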

Canis familiaris [2] = assay: Diuretic activity in mongrel dog assessed as potassium level in excreted urine at 1 mg/kg, iv measured between 15 to 45 mins after dosage (reference value: 6 to 47 uequiv/min); type: functional, Canis lupus familiaris
Outline: as §1, with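 “H2O. […]” for “H2O.”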

Canis familiaris [3] = assay: Diuretic activity in mongrel dog assessed as chloride level in excreted urine at 1 mg/kg, iv measured between 15 to 45 mins after dosage (reference value: 1 to 70 uequiv/min); type: functional, Canis lupus familiaris; outline: as §1
Canis familiaris [4] = assay: Diuretic activity in mongrel dog assessed as volume of excreted urine at 1 mg/kg, iv measured between 15 to 45 mins after dosage (reference value: 1 to 4 ml/min); type: functional, Canis lupus familiaris
Outline: as §1, with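 “H2O. […]” for “H2O.”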

Canis familiaris [5] = assay: Diuretic activity in mongrel dog assessed as sodium level in excreted urine at 1 mg/kg, po measured for 6 hrs (reference value: 2 mequivalents); type: functional, Canis lupus familiaris
Canis familiaris [6] = assay: Diuretic activity in mongrel dog assessed as potassium level in excreted urine at 1 mg/kg, po measured for 6 hrs (reference value: 1 mequivalents); type: functional, Canis lupus familiaris
Canis familiaris [7] = assay: Diuretic activity in mongrel dog assessed as chloride level in excreted urine at 1 mg/kg, po measured for 6 hrs (reference value: 2 mequivalents); type: functional, Canis lupus familiaris
Canis familiaris [8] = assay: Diuretic activity in mongrel dog assessed as volume of excreted urine at 1 mg/kg, po measured for 6 hrs (RVb = 180 ml)
Canis familiaris [9] = assay: Diuretic activity in mongrel dog assessed as sodium level in excreted urine at 0.4 mg/kg, po measured for 6 hrs (reference value: 2 mequivalents); type: functional, Canis lupus familiaris
Canis familiaris [10] = assay: Diuretic activity in mongrel dog assessed as potassium level in excreted urine at 0.4 mg/kg, po measured for 6 hrs (reference value: 1 mequivalents); type: functional, Canis lupus familiaris
Canis familiaris [11] = assay: Diuretic activity in mongrel dog assessed as chloride level in excreted urine at 0.4 mg/kg, po measured for 6 hrs (reference value: 2 mequivalents); type: functional, Canis lupus familiaris
Canis familiaris [12] = assay: Diuretic activity in mongrel dog assessed as volume of excreted urine at 0.4 mg/kg, po measured for 6 hrs (RVb = 180 ml)
Canis familiaris [13] = assay: Diuretic activity in mongrel dog assessed as sodium level in excreted urine at 10 mg/kg, iv measured […] after dosage (reference value: 5 to 66 uequiv/min); type: functional, Canis lupus familiaris
Outline: as §1, with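 “H2O. […]” for “H2O.”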

Canis familiaris [14] = assay: Diuretic activity in mongrel dog assessed as potassium level in excreted urine at 10 mg/kg, iv measured between 15 to 45 mins after dosage (reference value: 7 to 63 uequiv/min); type: functional, Canis lupus familiaris
Outline: as §1, with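 “H2O. […]” for “H2O.”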

Canis familiaris [15] = assay: Diuretic activity in mongrel dog assessed as chloride level in excreted urine at 10 mg/kg, iv measured between 15 to 45 mins after dosage (reference value: 3 to 64 uequiv/min); type: functional, Canis lupus familiaris; outline: as §1
Canis familiaris [16] = assay: Diuretic activity in mongrel dog assessed as volume of excreted urine at 10 mg/kg, iv measured between 15 to 45 mins after dosage (reference value: 1 to 4 ml/min); type: functional, Canis lupus familiaris
Outline: as §1, with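 “H2O. […]” for “H2O.”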

Canis familiaris [17] = assay: Diuretic activity in mongrel dog assessed as sodium level in excreted urine at 5 mg/kg, iv measured […] after dosage (reference value: 1 to 91 uequiv/min); type: functional, Canis lupus familiaris
Outline: as §1, with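 “H2O. […]” for “H2O.”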

Canis familiaris [18] = assay: Diuretic activity in mongrel dog assessed as potassium level in excreted urine at 5 mg/kg, iv measured between 15 to 45 mins after dosage (reference value: 12 to 70 uequiv/min); type: functional, Canis lupus familiaris
Outline: as §1, with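 “H2O. […]” for “H2O.”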

Canis familiaris [19] = assay: Diuretic activity in mongrel dog assessed as chloride level in excreted urine at 5 mg/kg, iv measured between 15 to 45 mins after dosage (reference value: 1 to 65 uequiv/min); type: functional, Canis lupus familiaris
Outline: as §1, with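 “H2O. […]” for “H2O.”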

Canis familiaris [20] = assay: Diuretic activity in mongrel dog assessed as volume of excreted urine at 5 mg/kg, iv measured between 15 to 45 mins after dosage (reference value: 1 to 5 ml/min); type: functional, Canis lupus familiaris
Outline: as §1, with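 “H2O. […]” for “H2O.”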

With `C/C(=C\c1ccc(OCC(=O)O)cc1Cl)[N+](=O)[O-]` as the compound, how does the Activity (Canis familiaris [1]) read?
The Activity was 683 uEq/min.

And the Activity (Canis familiaris [2])?
The Activity was 92 uEq/min.

And the Activity (Canis familiaris [3])?
The Activity was 765 uEq/min.

What about the Activity (Canis familiaris [4]) of the same compound?
The Activity was 7 mL/min.

And the Activity (Canis familiaris [5])?
Its Activity is 16 milliequivalent.

And the Activity (Canis familiaris [6])?
The Activity was 5 milliequivalent.

And the Activity (Canis familiaris [7])?
Its Activity is 22 milliequivalent.

And the Activity (Canis familiaris [8])?
The Activity was 402 mL.

Which results are given for `C/C(=C\c1ccc(OCC(=O)O)c(Cl)c1Cl)[N+](=O)[O-]`?
Activity (Canis familiaris [1]): 2128 uEq/min; Activity (Canis familiaris [2]): 104 uEq/min; Activity (Canis familiaris [3]): 2163 uEq/min; Activity (Canis familiaris [4]): 11 mL/min; Activity (Canis familiaris [9]): 25 milliequivalent; Activity (Canis familiaris [10]): 7 milliequivalent; Activity (Canis familiaris [11]): 31 milliequivalent; Activity (Canis familiaris [12]): 628 mL

What does the source list for `CC/C(=C\c1ccc(OCC(=O)O)c(Cl)c1Cl)[N+](=O)[O-]`?
Activity (Canis familiaris [1]): 1174 uEq/min; Activity (Canis familiaris [2]): 89 uEq/min; Activity (Canis familiaris [3]): 1295 uEq/min; Activity (Canis familiaris [4]): 10 mL/min; Activity (Canis familiaris [5]): 26 milliequivalent; Activity (Canis familiaris [6]): 5 milliequivalent; Activity (Canis familiaris [7]): 28 milliequivalent; Activity (Canis familiaris [8]): 465 mL

`C/C(=C\c1ccc(OCC(=O)O)c2ccccc12)[N+](=O)[O-]` was tested. Which Activity (Canis familiaris [1]) did it give?
The Activity was 1612 uEq/min.

And the Activity (Canis familiaris [2])?
Its Activity is 128 uEq/min.

What about the Activity (Canis familiaris [3]) of the same compound?
Its Activity is 1659 uEq/min.

What about the Activity (Canis familiaris [4]) of the same compound?
The Activity was 15 mL/min.

And the Activity (Canis familiaris [5])?
Its Activity is 33 milliequivalent.

What about the Activity (Canis familiaris [6]) of the same compound?
Its Activity is 7 milliequivalent.

And the Activity (Canis familiaris [7])?
Its Activity is 39 milliequivalent.

What about the Activity (Canis familiaris [8]) of the same compound?
Its Activity is 538 mL.

With `CC/C(=C\c1ccc(OCC(=O)O)c2ccccc12)[N+](=O)[O-]` as the compound, how does the Activity (Canis familiaris [1]) read?
The Activity was 1848 uEq/min.

And the Activity (Canis familiaris [2])?
The Activity was 179 uEq/min.

And the Activity (Canis familiaris [3])?
The Activity was 2036 uEq/min.

What about the Activity (Canis familiaris [4]) of the same compound?
The Activity was 13 mL/min.

For `C/C(=C\c1cc(Cl)ccc1OCC(=O)O)[N+](=O)[O-]`, which Activity (Canis familiaris [1]) is on record?
The Activity was 22 uEq/min.

What about the Activity (Canis familiaris [2]) of the same compound?
The Activity was 17 uEq/min.

And the Activity (Canis familiaris [3])?
Its Activity is 7 uEq/min.

What about the Activity (Canis familiaris [4]) of the same compound?
Its Activity is 2 mL/min.

For `O=C(O)COc1ccc(/C=C/[N+](=O)[O-])cc1Cl`, which Activity (Canis familiaris [13]) is on record?
Its Activity is 201 uEq/min.

And the Activity (Canis familiaris [14])?
The Activity was 65 uEq/min.

What about the Activity (Canis familiaris [15]) of the same compound?
Its Activity is 146 uEq/min.

And the Activity (Canis familiaris [16])?
Its Activity is 3 mL/min.

Which results are given for `C/C(=C\c1ccc(OCC(=O)O)c(Cl)c1)[N+](=O)[O-]`?
Activity (Canis familiaris [1]): 734 uEq/min; Activity (Canis familiaris [2]): 142 uEq/min; Activity (Canis familiaris [3]): 766 uEq/min; Activity (Canis familiaris [4]): 8 mL/min

With `CC/C(=C\c1ccc(OCC(=O)O)c(Cl)c1)[N+](=O)[O-]` as the compound, how does the Activity (Canis familiaris [1]) read?
Its Activity is 1618 uEq/min.

What about the Activity (Canis familiaris [2]) of the same compound?
Its Activity is 131 uEq/min.

And the Activity (Canis familiaris [3])?
The Activity was 1727 uEq/min.

What about the Activity (Canis familiaris [4]) of the same compound?
Its Activity is 15 mL/min.

How did the Activity (Canis familiaris [1]) turn out when `CC/C(=C\c1ccc(OCC(=O)O)cc1Cl)[N+](=O)[O-]` was run?
The Activity was 1398 uEq/min.

And the Activity (Canis familiaris [2])?
Its Activity is 101 uEq/min.

What about the Activity (Canis familiaris [3]) of the same compound?
Its Activity is 1431 uEq/min.

And the Activity (Canis familiaris [4])?
The Activity was 13 mL/min.

`O=C(O)COc1ccc(/C=C/[N+](=O)[O-])c(Cl)c1Cl` was tested. Which Activity (Canis familiaris [1]) did it give?
The Activity was 132 uEq/min.

What about the Activity (Canis familiaris [2]) of the same compound?
Its Activity is 7 uEq/min.

What about the Activity (Canis familiaris [3]) of the same compound?
Its Activity is 47 uEq/min.

What about the Activity (Canis familiaris [4]) of the same compound?
The Activity was 4 mL/min.

Which results are given for `CC/C(=C\c1ccc(OC(C)C(=O)O)c(Cl)c1Cl)[N+](=O)[O-]` (configuration not stated)?
Activity (Canis familiaris [1]): 490 uEq/min; Activity (Canis familiaris [2]): 67 uEq/min; Activity (Canis familiaris [3]): 528 uEq/min; Activity (Canis familiaris [4]): 7 mL/min

How did the Activity (Canis familiaris [17]) turn out when `C/C(=C\c1ccc(OC(C)C(=O)O)c(Cl)c1Cl)[N+](=O)[O-]` (configuration not stated) was run?
The Activity was 1191 uEq/min.

What about the Activity (Canis familiaris [18]) of the same compound?
The Activity was 74 uEq/min.

What about the Activity (Canis familiaris [19]) of the same compound?
Its Activity is 1228 uEq/min.

And the Activity (Canis familiaris [20])?
Its Activity is 9 mL/min.

How did the Activity (Canis familiaris [1]) turn out when `CC/C(=C\c1ccc(OCC(=O)O)c(C)c1C)[N+](=O)[O-]` was run?
Its Activity is 1583 uEq/min.

And the Activity (Canis familiaris [2])?
The Activity was 118 uEq/min.

And the Activity (Canis familiaris [3])?
The Activity was 1650 uEq/min.

What about the Activity (Canis familiaris [4]) of the same compound?
The Activity was 13 mL/min.
